In ChEMBL document CHEMBL1143122, “Novel analogs of D-e-MAPP and B13. Part 1: synthesis and evaluation as potential anticancer agents” (Bioorg Med Chem, 2008):

Columns and labels:
UACC-257 = test: Antiproliferative activity against human UACC257 cells after 48 hrs; format: functional; details: UACC-257, 48 h
Procedure, shortened: (§1)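 NCI 60-cell-line screen. Lines grown in RPMI 1640 with 5% fetal bovine serum and 2 mM L-glutamine, plated at 5,000–40,000 cells/well according to doubling time, left 24 h at 37 °C in 5% CO2. Drug stocks in DMSO at 400-fold the top final concentration. Five 10-fold dilutions, 10−4 to 10−8 M, incubated 48 h. Growth read spectrophotometrically as net protein; GI50 taken as 50% reduction.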

LOX IMVI = test: Antiproliferative activity against human LOXIMVI cells after 48 hrs; format: functional
Procedure, shortened: (§2)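 NCI 60-cell screen. Cells were grown in RPMI 1640 with 5% FBS and 2 mM L-glutamine, then plated at 5,000–40,000 cells/well according to doubling time and preincubated for 24 h at 37 °C in 5% CO2. Compounds were dissolved in DMSO at 400× the top final concentration and tested at five 10-fold dilutions from 10−4 to 10−8 M for 48 h. Growth was read spectrophotometrically; GI50 is 50% net protein reduction.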

CAKI-1 = test: Antiproliferative activity against human CAKI1 cells after 48 hrs; format: functional; details: CAKI-1, 48 h; procedure, shortened: as §2
DU-145 = test: Antiproliferative activity against human DU145 cells after 48 hrs; format: functional; details: DU-145, 48 h; procedure, shortened: as §2
[1] = Antiproliferative activity against human HL60(TB) cells after 48 hrs; format: functional, HL-60(TB); details: HL-60, 48 h
Procedure, shortened: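 NCI 60-line panel screen: cells grown in RPMI 1640 with 5% fetal bovine serum and 2 mM L-glutamine, plated at 5,000–40,000 cells/well by doubling time, and preincubated 24 h at 37 °C in 5% CO2. Drugs were solubilised in DMSO at 400-fold the final maximum and tested at five 10-fold dilutions from 10−4 to 10−8 M for 48 h. Net protein was read spectrophotometrically, and the concentration giving 50% reduction was reported as log10 GI50.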

HOP-92 = test: Antiproliferative activity against human HOP92 cells after 48 hrs; format: functional; details: HOP-92, 48 h; procedure, shortened: as §2
MDA-MB-231 = test: Antiproliferative activity against human MDA-MB-231 cells after 48 hrs; format: functional; details: MDA-MB-231, 48 h; procedure, shortened: as §2
SK-MEL-2 = test: Antiproliferative activity against human SKMEL2 cells after 48 hrs; format: functional; details: SK-MEL-2, 48 h; procedure, shortened: as §2
[2] = Antiproliferative activity against human NCI-ADR-RES cells after 48 hrs; format: functional; procedure, shortened: as §2
786-0 = test: Antiproliferative activity against human 786-0 cells after 48 hrs; format: functional; details: 786-0, 48 h; procedure, shortened: as §2
SNB-19 = test: Antiproliferative activity against human SNB19 cells after 48 hrs; format: functional; details: SNB-19, 48 h; procedure, shortened: as §2
SK-OV-3 = test: Antiproliferative activity against human SKOV3 cells after 48 hrs; format: functional; details: SK-OV-3, 48 h; procedure, shortened: as §2
SF-295 = test: Antiproliferative activity against human SF295 cells after 48 hrs; format: functional; details: SF-295, 48 h; procedure, shortened: as §2
NCI-H322M = test: Antiproliferative activity against human NCI-H322M cells after 48 hrs; format: functional; procedure, shortened: as §2
T47D = test: Antiproliferative activity against human T47D cells after 48 hrs; format: functional; procedure, shortened: as §1
A498 = test: Antiproliferative activity against human A498 cells after 48 hrs; format: functional; details: A498, 48 h; procedure, shortened: as §2
KM12 = test: Antiproliferative activity against human KM12 cells after 48 hrs; format: functional; details: Homo sapiens, KM12, 48 h; procedure, shortened: as §2
NCI-H460 = test: Antiproliferative activity against human NCI-H460 cells after 48 hrs; format: functional; details: NCI-H460, 48 h; procedure, shortened: as §2
PC-3 = test: Antiproliferative activity against human PC3 cells after 48 hrs; format: functional; details: PC-3, 48 h; procedure, shortened: as §2
HCT-15 = test: Antiproliferative activity against human HCT15 cells after 48 hrs; format: functional; details: Homo sapiens, HCT-15, 48 h; procedure, shortened: as §2
SN12C = test: Antiproliferative activity against human SN12C cells after 48 hrs; format: functional; procedure, shortened: as §2
IGROV-1 = test: Antiproliferative activity against human IGROV1 cells after 48 hrs; format: functional; details: IGROV-1, 48 h; procedure, shortened: as §2
UACC-62 = test: Antiproliferative activity against human UACC62 cells after 48 hrs; format: functional; details: UACC-62, 48 h; procedure, shortened: as §1
UO-31 = test: Antiproliferative activity against human UO31 cells after 48 hrs; format: functional; details: UO-31, 48 h; procedure, shortened: as §1
M14 = test: Antiproliferative activity against human M14 cells after 48 hrs; format: functional; details: M14, 48 h; procedure, shortened: as §2
SK-MEL-28 = test: Antiproliferative activity against human SKMEL28 cells after 48 hrs; format: functional; details: SK-MEL-28, 48 h; procedure, shortened: as §2
HT-29 = test: Antiproliferative activity against human HT29 cells after 48 hrs; format: functional; details: HT-29, 48 h; procedure, shortened: as §2
HOP-62 = test: Antiproliferative activity against human HOP62 cells after 48 hrs; format: functional; details: HOP-62, 48 h; procedure, shortened: as §2
MOLT-4 = test: Antiproliferative activity against human MOLT4 cells after 48 hrs; format: functional; details: MOLT-4, 48 h; procedure, shortened: as §2
TK-10 = test: Antiproliferative activity against human TK10 cells after 48 hrs; format: functional; details: TK-10, 48 h; procedure, shortened: as §1
[3] = read-out: Log LC50 (the source's name) (converted)

CCCCCCCCCCCCCCN[C@H](CO)[C@H](O)c1ccccc1
GI50 (UACC-257): 1.7 µM | CC50 (UACC-257; [3]): 7.24 µM | TGI (UACC-257; read-out: Log TGI (converted)): 3.47 µM | GI50 (LOX IMVI): 1.78 µM | LC50 (LOX IMVI): 5.75 µM | TGI (LOX IMVI; read-out: Log TGI (converted)): 3.16 µM | GI50 (CAKI-1): 1.66 µM | CC50 (CAKI-1; [3]): 7.76 µM | TGI (CAKI-1; read-out: Log TGI (converted)): 3.55 µM | GI50 (DU-145): 1.66 µM | CC50 (DU-145; [3]): 6.17 µM | TGI (DU-145; read-out: Log TGI (converted)): 3.16 µM | GI50 [1]: 3.31 µM | LC50 [1]: 8.51 µM | TGI ([1]; read-out: Log TGI (converted)): 3.72 µM | GI50 (HOP-92): 1.41 µM | LC50 (HOP-92): 5.89 µM | TGI (HOP-92; read-out: Log TGI (converted)): 2.88 µM | GI50 (MDA-MB-231): 1.74 µM | LC50 (50% lethal concentration) (MDA-MB-231): 6.61 µM | TGI (MDA-MB-231; read-out: Log TGI (converted)): 3.39 µM | GI50 (SK-MEL-2): 2.14 µM | LC50 (SK-MEL-2): > 100 µM | TGI (SK-MEL-2; read-out: Log TGI (converted)): 4.79 µM | GI50 [2]: 2.09 µM | LC50 [2]: 6.92 µM | TGI ([2]; read-out: Log TGI (converted)): 3.8 µM | GI50 (786-0): 1.62 µM | CC50 (786-0; [3]): 5.62 µM | TGI (786-0; read-out: Log TGI (converted)): 3.02 µM | GI50 (SNB-19): 1.78 µM | TGI (SNB-19; read-out: Log TGI (converted)): 3.24 µM | GI50 (SK-OV-3): 6.76 µM | CC50 (SK-OV-3; [3]): 79.4 µM | TGI (SK-OV-3; read-out: Log TGI (converted)): 24.5 µM | GI50 (SF-295): 1.86 µM | LC50 (SF-295): 6.76 µM | TGI (SF-295; read-out: Log TGI (converted)): 3.55 µM | GI50 (NCI-H322M): 2.14 µM | CC50 (NCI-H322M; [3]): 7.24 µM | TGI (NCI-H322M; read-out: Log TGI (converted)): 3.89 µM | GI50 (T47D): 1.91 µM | TGI (T47D; read-out: Log TGI (converted)): 3.63 µM | GI50 (A498): 18.2 µM | CC50 (A498; [3]): > 100 µM | TGI (A498; read-out: Log TGI (converted)): 42.7 µM | GI50 (KM12): 1.86 µM | CC50 (KM12; [3]): 5.89 µM | TGI (KM12; read-out: Log TGI (converted)): 3.31 µM | GI50 (NCI-H460): 1.86 µM | TGI (NCI-H460; read-out: Log TGI (converted)): 3.47 µM | GI50 (PC-3): 1.58 µM | LC50 (PC-3): 5.5 µM | TGI (PC-3; read-out: Log TGI (converted)): 2.95 µM | GI50 (HCT-15): 1.91 µM | LC50 (HCT-15): 6.03 µM | TGI (HCT-15; read-out: Log TGI (converted)): 3.39 µM | GI50 (SN12C): 1.74 µM | LC50 (50% net cell kill) (SN12C): 6.46 µM | TGI (SN12C; read-out: Log TGI (converted)): 3.31 µM | GI50 (IGROV-1): 1.55 µM | TGI (IGROV-1; read-out: Log TGI (converted)): 3.24 µM | GI50 (UACC-62): 1.82 µM | LC50 (UACC-62): 7.59 µM | TGI (UACC-62; read-out: Log TGI (converted)): 3.72 µM | GI50 (UO-31): 3.8 µM | LC50 (UO-31): 79.4 µM | TGI (UO-31; read-out: Log TGI (converted)): 17.8 µM | GI50 (M14): 1.86 µM | LC50 (M14): 5.89 µM | TGI (M14; read-out: Log TGI (converted)): 3.31 µM | GI50 (SK-MEL-28): 1.82 µM | LC50 (SK-MEL-28): 5.62 µM | TGI (SK-MEL-28; read-out: Log TGI (converted)): 3.24 µM | GI50 (HT-29): 1.7 µM | LC50 (HT-29): 5.62 µM | TGI (HT-29; read-out: Log TGI (converted)): 3.09 µM | GI50 (HOP-62): 1.48 µM | CC50 (HOP-62; [3]): 5.37 µM | TGI (HOP-62; read-out: Log TGI (converted)): 2.82 µM | GI50 (MOLT-4): 2.09 µM | GI50 (TK-10): 2 µM | CC50 (TK-10; [3]): 13.8 µM | TGI (TK-10; read-out: Log TGI (converted)): 4.68 µM
